The values below come from ChEMBL document CHEMBL4765320, “Identification and optimization of piperine analogues as neuroprotective agents for the treatment of Parkinson's disease via the activation of Nrf2/keap1 pathway” (Eur J Med Chem, 2020).

By inhibition in vivo is commonly meant the relative decrease from the control value, in per cent.

The subject of data set [1] is Mus musculus. The data set can be described thus: Neuroprotective activity against lesioned C57BL/6 mouse model of Parkinson's disease assessed as increase in expression of HO-1 and NQO1 at 50 to 100 mg/kg , po administered for 2 week before MPTP stimulation by western blotting assays. The class given is functional, organism-based. To be noted: Brain, dose 50-100 mg/kg, time 2.0 weeks. (In general: Immunoblotting shows a protein as a band on a membrane.)

For data set [2], the system named is PC-12. The data set can be described thus: Inhibition of H202-induced apoptosis in rat PC-12 cells assessed as necrotic cells at 50 uM after 24 hrs by Annexin-V-FITC/PI-staining based flow cytometric analysis (reference value: 0.33%). It counts as functional. On the set-up: scale not given: the % may be the effect or the level left. Summed up: (§1)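 PC12 cells seeded 2 × 10⁵/well for 24 h, pretreated 24 h with 12.5, 25, 50 or 100 µM compound, then given fresh medium containing 650 µM H2O2. Harvested cells washed in binding buffer, stained 5 min with Annexin V-FITC/PI, analysed by flow cytometry.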
For orientation: In flow cytometry, cells or beads pass a laser one at a time.

The target in data set [3] is T1, Nuclear factor erythroid 2-related factor 2 (Homo sapiens) (UniProt Q16236).
T1 sequence (whole entry): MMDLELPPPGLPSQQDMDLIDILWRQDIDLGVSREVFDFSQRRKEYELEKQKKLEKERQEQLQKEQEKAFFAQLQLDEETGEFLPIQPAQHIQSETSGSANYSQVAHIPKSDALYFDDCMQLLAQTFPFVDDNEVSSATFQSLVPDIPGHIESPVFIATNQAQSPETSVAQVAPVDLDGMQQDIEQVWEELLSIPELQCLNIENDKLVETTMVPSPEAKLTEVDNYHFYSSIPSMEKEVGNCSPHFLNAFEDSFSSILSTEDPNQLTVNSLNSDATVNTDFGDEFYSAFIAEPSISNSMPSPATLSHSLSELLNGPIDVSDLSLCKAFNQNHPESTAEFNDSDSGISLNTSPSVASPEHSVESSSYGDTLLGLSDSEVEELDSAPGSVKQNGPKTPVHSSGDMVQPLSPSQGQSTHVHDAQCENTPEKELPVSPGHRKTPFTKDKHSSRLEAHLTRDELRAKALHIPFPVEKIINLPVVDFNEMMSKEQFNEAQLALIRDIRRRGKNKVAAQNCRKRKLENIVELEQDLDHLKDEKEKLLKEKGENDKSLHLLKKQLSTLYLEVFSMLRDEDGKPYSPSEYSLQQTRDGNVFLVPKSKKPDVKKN
Kind of data set: Activation of Nrf2 in human HepG2-ARE-C8 cells assessed as fold change at 12.5 uM measured after 12 hrs by luciferase reporter gene assay relative to control. Conditions: filed as activator. The class given is cell-based. In general terms: In a reporter assay the amount or activity of a reporter protein is the signal.

The subject of data set [4] is PC-12. Kind of data set: Inhibition of H202-induced apoptosis in rat PC-12 cells assessed as viable cells at 100 uM after 24 hrs by Annexin-V-FITC/PI-staining based flow cytometric analysis (reference value: 52.01%). The class given is functional. To be noted: read-out: Activity. Summed up:
as §1

Data set [5] concerns Mus musculus. Kind of data set: Neuroprotective activity in lesioned C57BL/6 mouse model of Parkinson's disease assessed as increase in time spent on rotarod at 100 mg/kg, po administered for 2 week after MPTP stimulation by rotarod test. To be noted: time 2 weeks. It counts as functional. In a few lines: (§2)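 Male 10-week-old C57BL/6 mice (20–23 g), n = 6/group. Prophylactic: oral compound (50 or 100 mg/kg in saline) 2 weeks, then MPTP-HCl 25 mg/kg i.p. in week 3. Therapeutic: MPTP-HCl 25 mg/kg i.p. 1 week, then oral 100 mg/kg 2 weeks. Saline vehicle. Pole/rotarod training last 3 days; TH immunohistochemistry on SNpc and striatum.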

Data set [6] concerns Mus musculus. Kind of data set: Neuroprotective activity in lesioned C57BL/6 mouse model of Parkinson's disease assessed as assessed as reduction in climbing down time at 100 mg/kg, po administered for 2 week before MPTP stimulation by pole test. The class given is functional. Conditions: C57BL/6, po, 336 h, time 2 weeks. Summed up:
as §2

In data set [7] the test system is PC-12. Kind of data set: Inhibition of H202-induced apoptosis in rat PC-12 cells assessed as late apoptotic cells at 100 uM after 24 hrs by Annexin-V-FITC/PI-staining based flow cytometric analysis (reference value: 32.5%). On the set-up: scale not given: the % may be the effect or the level left. It counts as functional. In a few lines: as §1
For data set [8], the system named is PC-12. The data set can be described thus: Inhibition of H2O2-induced mitochondrial membrane potential loss in rat PC-12 cells pretreated for 24 hrs followed by H2O2 challenge and measured after 24 hrs by JC-1 staining based fluorescence microplate reader assay. To be noted: dose 12.5-50 µM, time 48.0 hrs.
The test system of data set [9] is PC-12. The data set can be described thus: Inhibition of H202-induced apoptosis in rat PC-12 cells assessed as early apoptotic cells at 100 uM after 24 hrs by Annexin-V-FITC/PI-staining based flow cytometric analysis (reference value: 15.16%). It counts as functional. Details: scale not given: the % may be the effect or the level left. Summed up: as §1
Data set [10] relates to PC-12. Kind of data set: Inhibition of H202-induced apoptosis in rat PC-12 cells assessed as late apoptotic cells at 50 uM after 24 hrs by Annexin-V-FITC/PI-staining based flow cytometric analysis (reference value: 32.5%). It counts as functional. On the set-up: scale not given: the % may be the effect or the level left. Summed up: as §1
Data set [11] deals with PC-12. Kind of data set: Inhibition of H202-induced apoptosis in rat PC-12 cells assessed as necrotic cells at 12.5 uM after 24 hrs by Annexin-V-FITC/PI-staining based flow cytometric analysis (reference value: 0.33%). The class given is functional. On the set-up: scale not given: the % may be the effect or the level left. In a few lines:
as §1

Data set [12] deals with PC-12. The data set can be described thus: Neuroprotective activity against H2O2-induced cytotoxicity in rat PC-12 cells assessed as cell viability at 12.5 uM pretreated for 24 hrs followed by H2O2 challenge and measured after 24 hrs by MTT assay (reference value: 52.81 +/- 6%). It counts as functional. To be noted: time 48 hrs, read-out: Activity.
In data set [13] the test system is PC-12. The data set can be described thus: Cytotoxicity against rat PC-12 cells assessed as increase LDH content in presence of H2O2 incubated at 50 to 100 uM for 24 hrs by Lactate dehydrogenase assay. It counts as cell-based. Conditions: pc-12, 24 h, dose 50-100 µM. In a few lines:
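PC12 cells seeded 1 × 10⁴/well for 24 h, pretreated with compound at several concentrations (12.5–100 µM range), then challenged with H2O2; LDH released into medium quantified as membrane-damage marker. Mean ± SD, three independent experiments.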

The test system of data set [14] is PC-12. Kind of data set: Upregulation of HO-1 expression in rat PC-12 cell incubated for 24 hrs by Western blot analysis. It counts as functional. Summed up:
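PC12 cells treated with compound for 24 h; lysates resolved by SDS-PAGE, transferred to PVDF and probed for HO-1 and NQO1; band intensities quantified densitometrically. Mean ± SD of three independent experiments.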

Data set [15] relates to PC-12. The data set can be described thus: Inhibition of H202-induced apoptosis in rat PC-12 cells assessed as viable cells at 50 uM after 24 hrs by Annexin-V-FITC/PI-staining based flow cytometric analysis (reference value: 52.01%). To be noted: read-out: Activity. It counts as functional. In a few lines:
as §1

In data set [16] the test system is PC-12. Kind of data set: Inhibition of H202-induced apoptosis in rat PC-12 cells assessed as late apoptotic cells at 25 uM after 24 hrs by Annexin-V-FITC/PI-staining based flow cytometric analysis (reference value: 32.5%). The class given is functional. Details: scale not given: the % may be the effect or the level left. In a few lines: as §1
In data set [17] the test system is PC-12. Kind of data set: Inhibition of H202-induced apoptosis in rat PC-12 cells assessed as necrotic cells at 25 uM after 24 hrs by Annexin-V-FITC/PI-staining based flow cytometric analysis (reference value: 0.33%). The class given is functional. On the set-up: scale not given: the % may be the effect or the level left. Summed up: as §1
Data set [18] deals with Mus musculus. The data set can be described thus: Neuroprotective activity in lesioned C57BL/6 mouse model of Parkinson's disease assessed as increase in time spent on rotarod at 100 mg/kg, po administered for 2 week before MPTP stimulation by rotarod test. Conditions: time 2 weeks. It counts as functional. Summed up:
as §2

The subject of data set [19] is Mus musculus. Kind of data set: Neuroprotective activity against lesioned C57BL/6 mouse model of Parkinson's disease assessed as increase in number of TH positive cells at 100 mg/kg , po administered for 2 week […] by Immuno histochemistry assays. Conditions: time 2 weeks.

The source made the active and inactive calls. The rule behind the calls is not given here.

As to `COc1ccccc1/C=C/C=C/C(=O)N1CCCCC1`, the outcome in [1] and in data set [14] was Active. Moreover, the Activity is recorded as 0.26% in data set [2]; 29.28% in data set [7]; 12.11% in [9]; 12.95% in data set [10]; 0.3% in [11]; “Toxic” in data set [13]. The Activity in data set [16] stood at 18.04%; in data set [17] it was 0.24%; in data set [19], 74%. Besides, the fold change (FC) in [3] was found to be 3. In [4], the viability at 100 µM came to 58%. Besides, the Time in data set [5] is 189.5 s; in data set [18], 226.2 s. Also, the inhibition in vivo at 100 mg/kg in data set [6] amounted to 34.5%. In [8], the inhibition entry was “Dose-dependent effect”. Also, the viability at 12.5 µM in data set [12] was determined as 88.8%. Besides, the viability at 50 µM in data set [15] was found to be 74.8%.
